Assay results from ChEMBL document CHEMBL1806473, “Structure-based optimization of click-based histone deacetylase inhibitors” (Eur J Med Chem, 2011).

Legend:
BT-549 [1] = assay: Antiproliferative activity against human BT549 cells by SRB assay; assay type: functional
Procedure, shortened: (§1)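 Tested in the NCI in vitro human tumor cell line screen, run by the National Cancer Institute. Each compound was given at five concentrations (100, 10, 1.0, 0.1 and 0.01 μM). GI50 is the drug concentration that reduces growth of treated cells to half that of control cells during drug incubation, judged from the SRB signal.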

DU-145 [2] = assay: Cytotoxicity against human DU145 cells; assay type: cell-based
Procedure, shortened: (§2)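 Tested in the NCI in vitro disease-oriented human tumour cell line screen, with screening performed by NCI. Growth was read by SRB signal over the drug incubation period at five concentrations: 100, 10, 1.0, 0.1 and 0.01 μM. GI50 is the concentration that reduces growth of treated cells to half that of control cells.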

NCI-H460 [3] = assay: Cytotoxicity against human NCI-H460 cells; assay type: cell-based
A549 = assay: Cytotoxicity against human A549 cells; assay type: cell-based; procedure, shortened: as §2
SK-OV-3 [4] = assay: Antiproliferative activity against human SKOV3 cells by SRB assay; assay type: functional; procedure, shortened: as §1
COLO 205 = assay: Cytotoxicity against human COLO205 cells; assay type: cell-based; procedure, shortened: as §2
M14 [5] = assay: Cytotoxicity against human M14 cells; assay type: cell-based
TK-10 = assay: Antiproliferative activity against human TK10 cells by SRB assay; assay type: functional
Procedure, shortened: (§3)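 Cell growth was tested in the NIH in vitro disease-oriented human tumor cell line screen, which NCI ran for these compounds. Compounds were tested at five concentrations (100, 10, 1.0, 0.1 and 0.01 μM), and growth was read by SRB signal. GI50 is the drug concentration that reduces growth of treated cells to half that of control cells during drug incubation.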

K562 = assay: Antiproliferative activity against human K562 cells by SRB assay; assay type: functional; procedure, shortened: as §1
Malme-3M [6] = assay: Cytotoxicity against human MALME-3M cells; assay type: cell-based; procedure, shortened: as §2
BT-549 [7] = assay: Cytotoxicity against human BT549 cells; assay type: cell-based
MDA-MB-231 [8] = assay: Cytotoxicity against human MDA-MB-231 cells; assay type: functional; procedure, shortened: as §2
NCI-H23 [9] = assay: Antiproliferative activity against human NCI-H23 cells by SRB assay; assay type: functional; procedure, shortened: as §1
LOX IMVI [10] = assay: Antiproliferative activity against human LOXIMVI cells by SRB assay; assay type: functional; procedure, shortened: as §1
RXF 393 = assay: Antiproliferative activity against human RXF393 cells by SRB assay; assay type: functional; procedure, shortened: as §1
ACHN = assay: Antiproliferative activity against human ACHN cells by SRB assay; assay type: functional; procedure, shortened: as §1
786-0 [11] = assay: Antiproliferative activity against human 786-0 cells by SRB assay; assay type: functional; procedure, shortened: as §1
SN12C = assay: Antiproliferative activity against human SN12C cells by SRB assay; assay type: functional; procedure, shortened: as §1
CCRF-CEM = assay: Cytotoxicity against human CCRF-CEM cells; assay type: cell-based
HOP-92 = assay: Cytotoxicity against human HOP92 cells; assay type: cell-based
CAKI-1 = assay: Cytotoxicity against human Caki1 cells; assay type: cell-based
SF-539 [12] = assay: Cytotoxicity against human SF539 cells; assay type: cell-based; procedure, shortened: as §2
A498 [13] = assay: Antiproliferative activity against human A498 cells by SRB assay; assay type: functional; procedure, shortened: as §1
EKVX [14] = assay: Antiproliferative activity against human EKVX cells by SRB assay; assay type: functional; procedure, shortened: as §1
U-251 = assay: Antiproliferative activity against human U251 cells by SRB assay; assay type: functional; procedure, shortened: as §3
OVCAR-4 = assay: Cytotoxicity against human OVCAR4 cells; assay type: cell-based
M14 [15] = assay: Antiproliferative activity against human M14 cells by SRB assay; assay type: functional; procedure, shortened: as §1
SF-268 [16] = assay: Antiproliferative activity against human SF268 cells by SRB assay; assay type: functional; procedure, shortened: as §1
T47D = assay: Antiproliferative activity against human T47D cells by SRB assay; assay type: functional; procedure, shortened: as §3
SF-268 [17] = assay: Cytotoxicity against human SF268 cells; assay type: cell-based; procedure, shortened: as §2
MDA-MB-435 [18] = assay: Cytotoxicity against human MDA-MB-435 cells; assay type: cell-based
UACC-62 = assay: Antiproliferative activity against human UACC62 cells by SRB assay; assay type: functional; procedure, shortened: as §3
SF-295 = assay: Antiproliferative activity against human SF295 cells by SRB assay; assay type: functional; procedure, shortened: as §1
A498 [19] = assay: Cytotoxicity against human A498 cells; assay type: cell-based
PC-3 = assay: Cytotoxicity against human PC3 cells; assay type: cell-based
SR [20] = assay: Antiproliferative activity against human SR cells by SRB assay; assay type: functional; procedure, shortened: as §3
SW-620 [21] = assay: Cytotoxicity against human SW620 cells; assay type: cell-based
Procedure, shortened: (§4)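 Screened by NCI in its in vitro disease-oriented human tumour cell line panel. Compounds tested at five concentrations (100, 10, 1.0, 0.1 and 0.01 μM). Growth read by sulforhodamine B (SRB) signal. GI50 is the concentration reducing growth of treated cells to half that of control cells during the drug incubation.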

EKVX [22] = assay: Cytotoxicity against human EKVX cells; assay type: cell-based; procedure, shortened: as §2
SR [23] = assay: Cytotoxicity against human SR cells; assay type: cell-based; procedure, shortened: as §4
SK-MEL-2 = assay: Cytotoxicity against human SK-MEL-2 cells; assay type: cell-based; procedure, shortened: as §2
OVCAR-5 [24] = assay: Cytotoxicity against human OVCAR5 cells; assay type: cell-based; procedure, shortened: as §2
OVCAR-3 = assay: Antiproliferative activity against human OVCAR3 cells by SRB assay; assay type: functional; procedure, shortened: as §1
HCT-15 = assay: Antiproliferative activity against human HCT15 cells by SRB assay; assay type: functional; procedure, shortened: as §1
NCI-H322M [25] = assay: Cytotoxicity against human NCI-H322M cells; assay type: cell-based
NCI-H23 [26] = assay: Cytotoxicity against human NCI-H23 cells; assay type: cell-based
SW-620 [27] = assay: Antiproliferative activity against human SW620 cells by SRB assay; assay type: functional; procedure, shortened: as §3
NCI-H460 [28] = assay: Antiproliferative activity against human NCI-H460 cells by SRB assay; assay type: functional; procedure, shortened: as §1
NCI-H322M [29] = assay: Antiproliferative activity against human NCI-H322M cells by SRB assay; assay type: functional; procedure, shortened: as §1
SF-539 [30] = assay: Antiproliferative activity against human SF539 cells by SRB assay; assay type: functional; procedure, shortened: as §1
SK-MEL-28 = assay: Antiproliferative activity against human SK-MEL-28 cells by SRB assay; assay type: functional; procedure, shortened: as §1
786-0 [31] = assay: Cytotoxicity against human 786-0 cells; assay type: cell-based
MCF7 = assay: Antiproliferative activity against human MCF7 cells by SRB assay; assay type: functional; procedure, shortened: as §1
DU-145 [32] = assay: Antiproliferative activity against human DU145 cells by SRB assay; assay type: functional; procedure, shortened: as §1
Malme-3M [33] = assay: Antiproliferative activity against human MALME-3M cells by SRB assay; assay type: functional; procedure, shortened: as §1
HCT-116 = assay: Antiproliferative activity against human HCT116 cells by SRB assay; assay type: functional; procedure, shortened: as §1
LOX IMVI [34] = assay: Cytotoxicity against human LOXIMVI cells; assay type: cell-based
MDA-MB-231 [35] = assay: Antiproliferative activity against human MDA-MB-231 cells by SRB assay; assay type: functional; procedure, shortened: as §1
SK-OV-3 [36] = assay: Cytotoxicity against human SKOV3 cells; assay type: cell-based
NCI-H226 = assay: Cytotoxicity against human NCI-H226 cells; assay type: cell-based
UO-31 = assay: Antiproliferative activity against human UO31 cells by SRB assay; assay type: functional; procedure, shortened: as §3
HT-29 = assay: Cytotoxicity against human HT-29 cells; assay type: cell-based; procedure, shortened: as §2
OVCAR-5 [37] = assay: Antiproliferative activity against human OVCAR5 cells by SRB assay; assay type: functional; procedure, shortened: as §1
MDA-MB-435 [38] = assay: Antiproliferative activity against human MDA-MB-435 cells by SRB assay; assay type: functional; procedure, shortened: as §1
HOP-62 = assay: Cytotoxicity against human HOP62 cells; assay type: cell-based; procedure, shortened: as §2
MDA-MB-468 = assay: Antiproliferative activity against human MDA-MB-468 cells by SRB assay; assay type: functional; procedure, shortened: as §1

Compound: CC(/C=C/c1ccccc1)n1cc(/C=C/C(=O)NO)nn1 (stereo not given)
- GI50 (BT-549 [1]): 2110 nM
- LC50 (DU-145 [2]): > 100000 nM
- LC50 (NCI-H460 [3]): 42700 nM
- LC50 (A549): > 100000 nM
- GI50 (SK-OV-3 [4]): 1170 nM
- LC50 (COLO 205): 5200 nM
- LC50 (M14 [5]): 9080 nM
- GI50 (TK-10): 582 nM
- GI50 (K562): 355 nM
- LC50 (Malme-3M [6]): 51900 nM
- LC50 (BT-549 [7]): > 100000 nM
- LC50 (MDA-MB-231 [8]): > 100000 nM
- GI50 (NCI-H23 [9]): 1250 nM
- GI50 (LOX IMVI [10]): 438 nM
- GI50 (RXF 393): 1410 nM
- GI50 (ACHN): 765 nM
- GI50 (786-0 [11]): 1640 nM
- GI50 (SN12C): 1290 nM
- LC50 (CCRF-CEM): > 100000 nM
- LC50 (HOP-92): 7530 nM
- LC50 (CAKI-1): 34700 nM
- LC50 (SF-539 [12]): 4610 nM
- GI50 (A498 [13]): 472 nM
- GI50 (EKVX [14]): 2090 nM
- GI50 (U-251): 777 nM
- LC50 (OVCAR-4): 18300 nM
- GI50 (M14 [15]): 777 nM
- GI50 (SF-268 [16]): 1510 nM
- GI50 (T47D): 667 nM
- LC50 (SF-268 [17]): 12200 nM
- LC50 (MDA-MB-435 [18]): 30800 nM
- GI50 (UACC-62): 524 nM
- GI50 (SF-295): 1060 nM
- LC50 (A498 [19]): 4830 nM
- LC50 (PC-3): > 100000 nM
- GI50 (SR [20]): 385 nM
- LC50 (SW-620 [21]): 5150 nM
- LC50 (EKVX [22]): > 100000 nM
- LC50 (SR [23]): > 100000 nM
- LC50 (SK-MEL-2): 37000 nM
- LC50 (OVCAR-5 [24]): > 100000 nM
- GI50 (OVCAR-3): 1130 nM
- GI50 (HCT-15): 2090 nM
- LC50 (NCI-H322M [25]): > 100000 nM
- LC50 (NCI-H23 [26]): 6610 nM
- GI50 (SW-620 [27]): 383 nM
- GI50 (NCI-H460 [28]): 612 nM
- GI50 (NCI-H322M [29]): 1280 nM
- GI50 (SF-539 [30]): 934 nM
- GI50 (SK-MEL-28): 819 nM
- LC50 (786-0 [31]): 9030 nM
- GI50 (MCF7): 1160 nM
- GI50 (DU-145 [32]): 803 nM
- GI50 (Malme-3M [33]): 279 nM
- GI50 (HCT-116): 341 nM
- LC50 (LOX IMVI [34]): 4120 nM
- GI50 (MDA-MB-231 [35]): 1380 nM
- LC50 (SK-OV-3 [36]): 21800 nM
- LC50 (NCI-H226): 71400 nM
- GI50 (UO-31): 549 nM
- LC50 (HT-29): 33900 nM
- GI50 (OVCAR-5 [37]): 488 nM
- GI50 (MDA-MB-435 [38]): 440 nM
- LC50 (HOP-62): 48200 nM
- GI50 (MDA-MB-468): 299 nM
